MT1-MMP act inh: MT1-MMP (human) activation inhibition; P50281; HT1080 RFP-PRO-GFP cells, GFP/RFP ratio fluorescence, overnight; percent of plate control window, DMSO zero; GFP/RFP ratio change, % at 20 µM; actives 0.061% (n = 360,000); AID 651647;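 active means GFP/RFP ratio change of at least 30% with cell ATP level not reduced by more than half and red fluorescence within 50% of control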
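Test system: HT1080 cells expressing an RFP-PRO-GFP fluorescent reporter construct / Compound dosing: single-point 20 µM compound, 1% DMSO / Schedule: cells overnight before dosing, compound overnight, 37 °C, 5% CO2 / Evaluation: GFP/RFP fluorescence ratio / Control set: DMSO and RFP-L50D-GFP cell wells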
Tb MetRS inh: blocks T. brucei methionyl-tRNA synthetase activity | purified T. brucei MetRS, ATP depletion, Kinase-Glo luminescence | inhibition, % at 11.9 µM | actives 0.4% (n = 360,000) | AID 624268;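 active means inhibition above a per-plate cutoff of the control wells' mean inhibition plus 3 SD, cut at about 5.5% in these data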;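 further: 0% = DMSO wells median and 100% = median of wells with control inhibitor compound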
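Material – parasite MetRS enzyme · Medium – HEPES-MgCl2-KCl buffer plus DTT, spermine, BSA, pyrophosphatase · Reagent – ATP, methionine and E. coli bulk tRNA substrates · Times – 15 min enzyme-compound preincubation, 2 h reaction, 10 min detection, 25 °C · Measured by – luminescence of leftover ATP · Evaluation – percent inhibition relative to median high and low control wells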
Rin1 Abl inh: inhibitors of human Rin1-Abl protein interaction | P00519+Q13671 | actives 0.4% (n = 360,000) | inhibition, % at 7.35 µM | TR-FRET Rin1/Abl binding, biochemical; in the data active means inhibition above about 5%, passing the limit was not always enough
SKN-1 block: blocks SKN-1 activity in C. elegans; C. elegans VP596 Pgst-4::GFP/RFP ratio, acrylamide-induced, 24 h; inhibition, % at 21.8 µM; actives 0.49% (n = 360,000); AID 624304;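 active means interference check ratio from 0.5 to 1.5 plus GFP to RFP signal ratio inhibition reaching or exceeding a fixed threshold, cut at about 30% in these data, passing the limit was not always enough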
Arrestin-AP2 inh: blocks beta-arrestin peptide binding to AP2 adaptin; FITC-arrestin peptide / GST-AP2 beads, flow cytometry; AP2 beta2 appendage carries R879A mutation; inhibition, % at 10 µM; actives 0.31% (n = 340,000); AID 504490;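 active means inhibition above a set limit, near 3 SD of compounds lacking own fluorescence, cut at about 54% in these data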;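 further: plate controls were DMSO wells for no effect and 5 µM unlabelled arrestin peptide for full effect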
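System: GST-tagged AP2 beta2-adaptin appendage (R879A) on 4 µm glutathione beads / Reagent: FITC-arrestin peptide, 50 nM / Detection: HyperCyt-sampled flow cytometry, FL1 channel, ex 488/em 535 nm / Timing: 12 min plus 1 h, RT / Buffer or medium: PBS plus Tween 20 (0.05%) and BSA (0.1%)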
* = called active by the depositor; · = no result given. Compounds with a hit are over-represented: about 1.6% of the library has one in this group of screens.

SMILES | MT1-MMP act inh | Tb MetRS inh | Rin1 Abl inh | SKN-1 block | Arrestin-AP2 inh
COc1cc(SC)ccc1C(=O)Nc1ccc(Cl)cn1 | -2.1 | -0.8 | -4.2 | 35.3* | 3.6
Cc1ccc(NC(=O)COC(=O)Cc2c[nH]c3ccccc23)cc1 | -2.2 | -0.3 | -5.2 | 3.4 | ·
Cc1sc(N/N=C/c2cccnc2)nc1-c1ccc(Cl)cc1 | -1.8 | 0.2 | 3.3 | 35.3* | 5.9
CCOC(=O)c1c(C)[nH]c(O)c1C=Nc1ccc(C(F)(F)F)cc1 | -52.9 | -0.5 | -1.1 | 60.5* | -9.3
CCCNC(=O)N(C)C[C@@H]1Oc2ncc(-c3ccncc3)cc2C(=O)N([C@H](C)CO)C[C@@H]1C | 3.7 | 0.1 | -2.8 | 3.4 | ·
O=c1cc[nH]c2cccc(Cc3ccccc3)c12 | 5.1 | 20.9* | -3.4 | -9.0 | -10.6
COc1cc(OC)c(NC(=O)CC(=O)Nc2cc(Cl)c(OC)cc2OC)cc1Cl | 0.8 | 0.3 | 1.2 | 2.8 | 7.3
CCNC(=O)C1CCCN(C(=O)Cc2ccc3ccccc3c2)CC1 (stereo not given) | 5.2 | -0.1 | 7.3 | 22.4 | ·
C[C@@H]1CN([C@H](C)CO)C(=O)c2cc(C#C[C@@H](C)O)cnc2O[C@H]1CN(C)C(=O)c1ccc(F)cc1 | 5.2 | 0.4 | -2.7 | 0.8 | ·
Cc1c(Cl)cccc1NC(=O)CC1NCCNC1=O (stereo not given) | -3.3 | 0.0 | -3.1 | 38.1* | -0.2
COC/C=C/C1=CC2=CC(=O)C(C)(OC(=O)C3CCCC3)C(=O)C2=CO1 (stereo not given) | 3.4 | -0.1 | 2.6 | 36.2* | 3.9
CC(=O)Nc1cccc(NC(=O)C2CCCO2)c1 (stereo not given) | 0.9 | 0.3 | -3.7 | 6.1 | ·
Fc1cccc(Cl)c1CSc1ccc(-c2cccnc2)nn1 | 1.8 | 0.1 | -0.7 | 21.8 | -5.9
O=C(O)CNS(=O)(=O)c1ccc2c(c1)C(=O)c1cc(S(=O)(=O)NCC(=O)O)ccc1-2 | -1.0 | 0.6 | -3.5 | 29.3* | 10.2
CN(CC1COc2ccccc2O1)C(=O)c1cccc(S(=O)(=O)N2CCCC2)c1 (stereo not given) | 8.1 | -0.6 | -2.3 | -36.4 | -0.5
O=C1N(c2ccccc2)C(c2ccccc2)N2CCCN12 (stereo not given) | 0.5 | -1.0 | -0.1 | -9.4 | 41.2
O=c1c2ccccc2oc2ccc(-c3ccc4[nH]ccc4c3)cc12 | -3.1 | 0.0 | 6.0 | 61.9* | -0.8
N#C/C(=C\c1ccco1)c1nc2ccccc2s1 | -3.9 | -0.3 | -4.3 | 88.4* | 0.3
CC1(c2nnnn2Cc2ccccc2)CCC(=O)N1Cc1cccs1 (stereo not given) | 4.4 | -0.1 | · | -0.8 | ·
CCOc1ccc(C(=O)Nc2cc(-c3nc4ccccc4[nH]3)ccc2C)cc1[N+](=O)[O-] | -2.5 | 13.5* | 2.1 | -25.6 | 22.6
O=[N+]([O-])c1ccc(OC/C=C2\Oc3ccc([N+](=O)[O-])cc3C2N2CCOCC2)cc1 (stereo not given) | -2.3 | 1.2 | -0.8 | 37.3* | 26.1
CC(C)(C)OC(=O)N1CCCC(C(=O)Nc2ccc(C(=O)NC3CC3)cc2)C1 (stereo not given) | 1.1 | -0.3 | -3.4 | -4.4 | -10.2
C[C@@H]1CN([C@H](C)CO)C(=O)CCCn2nncc2CO[C@H]1CN(C)S(=O)(=O)c1cccc(F)c1 | 3.3 | 0.6 | -3.4 | -21.1 | ·
O=C(CSc1nc2ccccc2o1)c1ccc2c(c1)OCCO2 | 1.4 | -1.1 | -1.4 | 36.6* | 7.5
COc1ccc(Cc2c(-c3ccco3)nc3c(C)cc(Br)cn23)c(C)c1 | -5.8 | 0.3 | -0.8 | 48.4* | ·
SMILES | MT1-MMP act inh | Tb MetRS inh | Rin1 Abl inh | SKN-1 block | Arrestin-AP2 inh
C#CCN1C(=O)S/C(=C/C=C/c2ccc(N(C)C)cc2)C1=O | -0.2 | -0.5 | -2.5 | 46.9* | -2.8
COC(=O)C1=C(CN2CCSCC2)NC(=O)NC1c1cc(C)ccc1C (stereo not given) | 1.1 | -0.3 | 2.5 | 37.1* | -0.3
CCN=c1scc(-c2ccc(F)cc2)n1/N=C/c1ccccn1 | 1.0 | -1.0 | -2.9 | 44.7* | -2.5
COCCCNc1nc2ccccc2nc1NS(=O)(=O)c1ccc(C)c(C)c1 | -5.7 | -0.3 | -4.7 | -2.6 | 7.0
O=[N+]([O-])c1ccc(/C=C/C2=NN(c3ccccc3)C(c3ccco3)C2)o1 (stereo not given) | -32.4 | -0.8 | -2.1 | 33.3* | -46.4
Cc1cc(=O)[nH]c2c(C)c(N)ccc12 | 3.5 | -0.8 | -1.7 | -2.2 | -8.1
Cc1ccc2nc(SCC(=O)N(C)C3CCS(=O)(=O)C3)[nH]c2c1 (stereo not given) | -0.2 | 0.3 | 2.6 | -2.5 | 24.1
COC(=O)Oc1ccc(/C=N/NC(=O)CN(c2ccccc2Br)S(C)(=O)=O)cc1OC | 1.2 | -0.8 | -0.3 | 6.6 | -11.1
Clc1ccc(Cc2noc(-c3cccs3)n2)cc1 | -0.8 | -0.5 | -0.5 | 81.6* | 1.0
Cc1ccc(/C=C/c2nnc(-c3cccs3)o2)cc1 | · | -2.3 | 3.7 | 19.3 | 6.2
O=C(NCc1ccc(F)cc1F)[C@@H]1CCCN1C(=O)[C@@H]1CCCN1C(=O)c1ccccc1 | -0.2 | -0.6 | · | 5.3 | ·
COCCN(C(=O)/C=C/c1ccccc1)c1c(N)n(Cc2ccccc2)c(=O)[nH]c1=O | -12.2 | 1.1 | 1.9 | 51.8* | 7.4
O=C(CSc1nc2ccccc2c2nc3ccccc3n12)NCc1ccco1 | -1.5 | 0.4 | -9.5 | 47.8* | -0.1
Cc1cc2c(cc1C)-n1nnnc1C(N(C)CCc1ccccc1)C(=O)N2 (stereo not given) | -5.3 | -0.6 | · | 5.5 | ·
Cc1cc(NC(=O)/C=C/c2ccc(F)cc2)n(-c2nc3ccccc3[nH]2)n1 | -2.5 | -0.3 | 2.8 | 3.8 | 0.5
Fc1ccc2cc(-c3ccccc3)ncc2c1 | -0.3 | -0.5 | 0.8 | 40.2* | 8.2
COc1cccc(-n2c(SCC(N)=O)nnc2-c2c[nH]c3ccccc23)c1 | 1.9 | 11.4* | -4.5 | 6.1 | 3.3
Cc1ccc(-c2nnc(NCc3nc4ccccc4[nH]3)c3ccccc23)cc1S(=O)(=O)N1CCOCC1 | · | 12.0* | -0.1 | -4.0 | -0.8
c1ccc(OCc2nc3ccccc3s2)cc1 | 0.2 | 0.6 | 3.4 | 48.5* | -13.3
O=C(NC(Cc1c[nH]c2ccccc12)C(=O)O)OCC1c2ccccc2-c2ccccc21 (stereo not given) | 2.2 | 0.5 | 1.0 | -0.8 | ·
Cc1ccc(C(=O)CSC2=C(C#N)C(c3ccco3)C3=C(CC(C)(C)CC3=O)N2)cc1 (stereo not given) | -0.5 | -1.1 | 3.2 | 27.6* | 19.4
CC(=O)Nc1cccc(-c2nc3ccccc3n2C(C)C(=O)NC(C)(C)C)c1 (stereo not given) | -1.8 | -0.2 | · | -0.8 | ·
Cc1ccc(-c2nnc(-c3cccs3)o2)cc1 | -4.2 | -1.2 | -3.5 | 36.5* | 8.4
Nc1sccc1C(=O)NCCN1CCOCC1 | 3.2 | -0.9 | · | 29.1 | ·
Cc1oncc1-c1csc(-c2ccccc2)n1 | 0.1 | -0.2 | 0.8 | 5.2 | -7.5
O=C(O)C1Nc2c(C(=O)N3CCOCC3)cccc2C2C=CCC12 (stereo not given) | 11.5 | -0.3 | 6.8* | 14.4 | 27.1

Assay outcomes as filed in PubChem BioAssay.
